Data set [1] can be described thus: folding enthalpy; higher = less favourable; fluorescence melt of hairpins on a sequencing array, two-state fit. As to conditions: sodium 0.088 M. The gist of the method:
(§1)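 With Cy3 and quencher oligos annealed, library hairpins on a sequenced MiSeq flow cell were imaged for Cy3 fluorescence in 50 mM Na-HEPES pH 8.0, 25 mM NaCl, in 2.5 °C steps up to 60 °C. Melting temperature and folding enthalpy were derived from bootstrapped two-state fits of signals normalised to pre-quench Cy3 and to control constructs. Four replicates were combined by inverse variance, with fitted temperatures raised by 9.35 °C to match UV melts.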

A short description of data set [2]: melting temperature; fluorescence melt of hairpins on a sequencing array, two-state fit, raised by 9.35 °C to match UV melts. The note with it: sodium 0.088 M. The method, boiled down: as §1

Turning to GGCCACGGAAACGCGGCC ((((.((....)).)))), in data set [1], the folding enthalpy was -40.4 kcal/mol. For the same sequence, the Tm in data set [2] is 66.5 °C.

In the case of GGCCACGGAAACGTAGCC (((.(((....))).))), the folding enthalpy in data set [1] is -28 kcal/mol. Moreover, the Tm in data set [2] amounted to 50.8 °C.

As to GGCCACGGAAACGTGGTC (.(((((....))))).), the folding enthalpy in data set [1] is -25.7 kcal/mol. Further, the Tm in data set [2] came to 64.9 °C.

On to GGCCAGCGAAAGCTAGCC (((.(((....))).))), for which the folding enthalpy in data set [1] is -29.6 kcal/mol. In addition, the Tm in data set [2] is 56.4 °C.

On to GGCCAGTCGAAAGACGCC (((..(((....)))))), for which the folding enthalpy in data set [1] is -18.2 kcal/mol. The Tm in data set [2] came out at 50.1 °C.

As to GGCCATCGAAAGATGCC (((.(((....)))))), the folding enthalpy in data set [1] was -19.8 kcal/mol. The Tm in data set [2] worked out at 54.9 °C.

For GGCCATGGAAACACGGCC ((((.((....)).)))), the folding enthalpy in data set [1] is -45.4 kcal/mol. Further, the Tm in data set [2] was 51.7 °C.

For GGCCCAACGAAAGTTGCC (((..(((....)))))), the folding enthalpy in data set [1] is -13.9 kcal/mol. In data set [2], the Tm came out at 32.5 °C.

Consider GGCCCACGAAAGTGGCC (((.(((....)))))), for which the folding enthalpy in data set [1] was -17.8 kcal/mol. In addition, the Tm in data set [2] worked out at 65.4 °C.

As for GGCCCAGCGAAAGCTGCC (((..(((....)))))), in data set [1], the folding enthalpy is -8.49 kcal/mol. Further, in data set [2], the Tm was 36 °C.

For the sequence GGCCCAGGAAACCGGACC ((.((.(....).)).)), the folding enthalpy in data set [1] is -27.4 kcal/mol. In data set [2], the Tm was found to be 33.5 °C.

In the case of GGCCCAGGAAACCGGGCC (((((.(....).))))), the folding enthalpy in data set [1] is -42.2 kcal/mol. Further, the Tm in data set [2] turned out to be 63.5 °C.

Turning to GGCCCCGAAAGGGATGCC ((((((....)))..))), the folding enthalpy in data set [1] is -22.2 kcal/mol. Besides, the Tm in data set [2] was found to be 56.8 °C.

GGCCCCGAAAGGGCTGCC ((((((....)))..))): in data set [1], the folding enthalpy is -15.1 kcal/mol. The Tm in data set [2] is 68.2 °C.

Regarding GGCCCCGGAAACAGGGCC (((((.(....).))))), the folding enthalpy in data set [1] is -43.7 kcal/mol. In data set [2], the Tm worked out at 58.2 °C.

On to GGCCCCGGAAACGGAGCC (((.(((....))).))), for which the folding enthalpy in data set [1] is -31.1 kcal/mol. Moreover, the Tm in data set [2] came out at 56.6 °C.

With GGCCCGCCGAAAGGCGCC (((..(((....)))))), in data set [1], the folding enthalpy is -7.51 kcal/mol. Moreover, the Tm in data set [2] was determined as 38 °C.

As to GGCCCGGGAAACCGGACC ((.((((....)))).)), in data set [1], the folding enthalpy was -29.3 kcal/mol. Further, the Tm in data set [2] was 57.5 °C.

In the case of GGCCCTCGAAAGAGCGCC (((.(((....))).))), the folding enthalpy in data set [1] is -35.2 kcal/mol. Moreover, the Tm in data set [2] is 51.6 °C.

In the case of GGCCCTCGAAAGAGGCC (((.(((....)))))), the folding enthalpy in data set [1] is -21.3 kcal/mol. Besides, the Tm in data set [2] came to 58.4 °C.

As to GGCCCTGGAAACAGGACC ((.((((....)))).)), in data set [1], the folding enthalpy was -35.3 kcal/mol. For the same sequence, in data set [2], the Tm stood at 51 °C.

With GGCCGAGGAAACCCAGCC (((.(.(....).).))), in data set [1], the folding enthalpy was -11.8 kcal/mol. Besides, the Tm in data set [2] was 29.6 °C.

With GGCCGCCCGAAAGGGGCC (((..(((....)))))), the folding enthalpy in data set [1] was -15 kcal/mol. Also, the Tm in data set [2] came out at 62 °C.

Take GGCCGCCGAAAGGCGCC (((.(((....)))))): the folding enthalpy in data set [1] was -12.8 kcal/mol. In data set [2], the Tm stood at 68.2 °C.

In the case of GGCCGCGAAAGCGGGGCC ((((((....)))..))), in data set [1], the folding enthalpy is -12.7 kcal/mol. Moreover, in data set [2], the Tm was determined as 63.6 °C.

As for GGCCGCGAAAGCGTCGCC ((((((....)))..))), the folding enthalpy in data set [1] was -16.7 kcal/mol. Also, in data set [2], the Tm came out at 55.9 °C.

Consider GGCCGGCGAAAGCCGCC (((.(((....)))))), for which the folding enthalpy in data set [1] was -12 kcal/mol. The Tm in data set [2] is 65.3 °C.

In the case of GGCCGTCGAAAGACCGCC (((.(((....))).))), in data set [1], the folding enthalpy is -42.5 kcal/mol. For the same sequence, in data set [2], the Tm amounted to 53 °C.

GGCCTACGAAAGTACGCC (((.(((....))).))): the folding enthalpy in data set [1] was -26.4 kcal/mol. The Tm in data set [2] came to 47.4 °C.

With GGCCTAGAAATAGGCC ((((((....)))))), in data set [1], the folding enthalpy was -34.9 kcal/mol. Further, the Tm in data set [2] is 62.8 °C.

Regarding GGCCTAGGAAACCAGGCC (((((.(....).))))), the folding enthalpy in data set [1] was -49.6 kcal/mol. For the same sequence, the Tm in data set [2] stood at 53.9 °C.

Regarding GGCCTAGGAAACTAGGCC (((((((....))))))), in data set [1], the folding enthalpy was -32.8 kcal/mol. Further, the Tm in data set [2] was determined as 68.6 °C.

Regarding GGCCTCACGAAAGTGGCC (((..(((....)))))), the folding enthalpy in data set [1] is -21.9 kcal/mol. Also, in data set [2], the Tm is 53.7 °C.

For the sequence GGCCTCGAAAGAGCAGCC ((((((....)))..))), the folding enthalpy in data set [1] was -22.3 kcal/mol. In addition, the Tm in data set [2] was determined as 47.6 °C.

For GGCCTCGAAAGAGTGGCC ((((((....)))..))), the folding enthalpy in data set [1] was -36.6 kcal/mol. Besides, the Tm in data set [2] was 54.4 °C.

As to GGCCTCGGAAACGGGGCC ((((.((....)).)))), the folding enthalpy in data set [1] was -35.3 kcal/mol. Further, in data set [2], the Tm came to 66.6 °C.

As for GGCCTCGGAAACGGGGTC (.((.((....)).)).), the folding enthalpy in data set [1] was -37.2 kcal/mol. Moreover, the Tm in data set [2] was 48.6 °C.

Source of the values: the array DNA melting data of Ke et al. (doi:10.1101/2024.01.08.574731).
